Experimental data of several laboratories.
Lines come from different studies, so protocols differ.
Target: Ephrin type-A receptor 3 (EPHA3, Homo sapiens, UniProt P29320)
One construct used (P29320 21-983): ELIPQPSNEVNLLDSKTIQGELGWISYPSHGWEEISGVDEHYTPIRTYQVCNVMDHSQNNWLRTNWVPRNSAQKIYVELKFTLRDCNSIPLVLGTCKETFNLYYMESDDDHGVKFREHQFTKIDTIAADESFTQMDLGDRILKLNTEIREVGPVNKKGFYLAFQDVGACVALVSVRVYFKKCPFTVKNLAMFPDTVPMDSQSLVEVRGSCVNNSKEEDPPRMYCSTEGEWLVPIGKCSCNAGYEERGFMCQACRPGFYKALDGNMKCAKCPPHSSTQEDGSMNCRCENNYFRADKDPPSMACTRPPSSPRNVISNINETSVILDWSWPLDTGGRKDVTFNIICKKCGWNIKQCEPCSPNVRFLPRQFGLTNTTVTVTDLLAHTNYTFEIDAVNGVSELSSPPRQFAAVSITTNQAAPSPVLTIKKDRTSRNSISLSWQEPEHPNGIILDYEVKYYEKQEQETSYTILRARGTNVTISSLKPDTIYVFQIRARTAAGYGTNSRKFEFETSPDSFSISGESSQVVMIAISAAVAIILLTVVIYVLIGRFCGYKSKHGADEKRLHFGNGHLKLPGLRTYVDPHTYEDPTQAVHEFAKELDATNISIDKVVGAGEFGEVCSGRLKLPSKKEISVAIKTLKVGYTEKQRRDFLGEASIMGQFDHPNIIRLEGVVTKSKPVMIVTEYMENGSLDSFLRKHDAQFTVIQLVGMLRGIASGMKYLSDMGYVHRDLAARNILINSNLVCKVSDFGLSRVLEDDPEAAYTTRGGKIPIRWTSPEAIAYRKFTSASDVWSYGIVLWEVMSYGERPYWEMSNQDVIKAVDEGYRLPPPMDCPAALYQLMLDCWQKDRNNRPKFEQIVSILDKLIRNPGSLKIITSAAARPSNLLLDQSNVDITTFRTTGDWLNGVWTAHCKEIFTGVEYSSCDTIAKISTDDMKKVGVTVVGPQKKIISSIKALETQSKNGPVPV

COc1cnc(Nc2cccc(S(N)(=O)=O)c2)nc1N1CCN(c2ccccc2)CC1  remaining binding (binding; competition with immobilised ligand; 1 µM): 73%
O=C(NCCCN1CCOCC1)c1ccc(Nc2nccc(-c3cc4ccccc4s3)n2)cc1  remaining binding (binding; competition with immobilised ligand; 1 µM): 85%
C[C@H](c1cccc(C#N)c1)n1cc(Cl)cc(C(N)=O)c1=N  remaining binding (cell-free assay; competition with immobilised ligand; 1 µM): 100%
C[C@@H]1CCN(c2nccc(-c3cnn4ncccc34)n2)C1  remaining binding (binding; 1 µM): 61%
O=C(Nc1c[nH]nc1C(=O)NC1CCNCC1)c1cc(F)cc(F)c1  remaining binding (binding; competition with immobilised ligand; 1 µM): 100%
CN1CCN(c2cnc3c(C4CCN(C(=O)c5ccc(OC(F)(F)F)cc5N)CC4)ncnc3c2)CC1  remaining binding (cell-free assay; competition with immobilised ligand; 1 µM): 100%
O=C(NCCCN1CCOCC1)c1ccc(Nc2ncc(Cl)c(-c3ccc(Cl)s3)n2)cc1  remaining binding (binding; competition with immobilised ligand; 1 µM): 63%
C[C@H](NC(=O)c1cnc2n1[C@](C)(Cc1ccc(C#N)cc1)C(=O)N2c1cc(Cl)c(F)c(Cl)c1)C(=O)NC1(c2ccccn2)CC1  remaining binding (cell-free assay; competition with immobilised ligand; 1 µM): 88%
CN(CCCC(F)(F)F)c1nccc(-c2cnn3ncccc23)n1  remaining binding (binding; 1 µM): 100%
CC1=C(C#N)[C@@H](c2ccc3[nH]nc(C)c3c2)C(C#N)=C(c2ccc(Cl)cc2)N1  remaining binding (cell-free assay; competition with immobilised ligand; 1 µM): 100%
FC(F)(F)Oc1cccc(-c2cnc3ccc(-c4ccncc4)nn23)c1  remaining binding (cell-free assay; competition with immobilised ligand; 5 µM): 76%
C=CC(=O)N1CCC(C(=O)NCC(=O)N2CCN(c3nc(-c4cnc(N)nc4C(F)F)nc(N4CCOCC4)n3)CC2)CC1  remaining binding (binding; competition with immobilised ligand; 1 µM): 90%
N[C@@H]1CCN(c2nccc(-c3cnn4ncccc34)n2)C1  remaining binding (binding; 1 µM): 100%
COc1ccc2c(O[C@@H]3C[C@H]4C(=O)N[C@]5(C(=O)O)CC5/C=C\CCCCC[C@H](NC(=O)OC5CCCC5)C(=O)N4C3)cc(-c3csc(NC(=O)C(C)C)n3)nc2c1C (some centres unmarked)  remaining binding (cell-free assay; competition with immobilised ligand; 1 µM): 97%
CC1CCCN1c1nccc(-c2cnn3ncccc23)n1 (centres unmarked)  remaining binding (binding; 1 µM): 97%
O=C(c1ccc(Nc2ncc(Cl)c(-c3cc4ccccc4s3)n2)cc1)N1CCC(N2CCCC2)CC1  remaining binding (binding; competition with immobilised ligand; 1 µM): 84%
Cc1cnn2ncc(-c3ccnc(N(C)C)n3)c2c1  remaining binding (binding; 1 µM): 84%
CC(=O)Nc1c(C(C)=O)c(=O)n(C)c2nc(-c3ccc(Cl)cc3Cl)c(-c3ccc(Cl)cc3)cc12  remaining binding (cell-free assay; competition with immobilised ligand; 1 µM): 100%
CCN1CCN(Cc2ccc(C(=O)Nc3ccc(C)c(Oc4ccc5c(c4)CC(=O)N5)c3)cc2C(F)(F)F)CC1  remaining binding (binding; competition with immobilised ligand; 1 µM): 76%
F[C@@H]1CCN(c2nccc(-c3cnn4ncccc34)n2)C1  remaining binding (binding; 1 µM): 90%
